Source: ChEMBL document CHEMBL5036356, “Spatial Distribution and Stability of Cholinesterase Inhibitory Protoberberine Alkaloids from Papaver setiferum” (J Nat Prod, 2022)

What was measured:
[1] = target: Acetylcholinesterase (Homo sapiens, UniProt P22303); assay: Inhibition of human recombinant AChE using acetylthiocholine chloride as substrate incubated for 5 mins by DTNB reagent based Ellman's method
In short: (§1)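 Enzyme stocks (commercial eel AChE, human recombinant AChE or horse serum BChE) at 0.0075 U/mL in 100 mM potassium phosphate, pH 7.4, added to start the reaction. Acetylthiocholine chloride 1 mM and DTNB 0.5 mM final. Compounds were taken from 5 mg/mL methanol stocks and serially diluted in buffer, with methanol blanks. Rate read at 405 nm, 25 °C, for 5 min. IC50 reported as mean ± SEM of at least three repeats.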

[2] = target: Acetylcholinesterase (Electrophorus electricus, UniProt O42275); assay: Inhibition of electrical eel AChE using acetylthiocholine chloride as substrate incubated for 5 mins by DTNB reagent based Ellman's method; in short: as §1
[3] = target: Cholinesterase (Equus caballus, UniProt P81908); assay: Inhibition of horse serum BChE incubated for 5 mins by DTNB reagent based Ellman's method
In short: as §1, with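 “blanks.” for “blanks. Rate read at 405 nm, 25 °C, for 5 min.”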

Cholinesterase, sequence (P81908 whole entry): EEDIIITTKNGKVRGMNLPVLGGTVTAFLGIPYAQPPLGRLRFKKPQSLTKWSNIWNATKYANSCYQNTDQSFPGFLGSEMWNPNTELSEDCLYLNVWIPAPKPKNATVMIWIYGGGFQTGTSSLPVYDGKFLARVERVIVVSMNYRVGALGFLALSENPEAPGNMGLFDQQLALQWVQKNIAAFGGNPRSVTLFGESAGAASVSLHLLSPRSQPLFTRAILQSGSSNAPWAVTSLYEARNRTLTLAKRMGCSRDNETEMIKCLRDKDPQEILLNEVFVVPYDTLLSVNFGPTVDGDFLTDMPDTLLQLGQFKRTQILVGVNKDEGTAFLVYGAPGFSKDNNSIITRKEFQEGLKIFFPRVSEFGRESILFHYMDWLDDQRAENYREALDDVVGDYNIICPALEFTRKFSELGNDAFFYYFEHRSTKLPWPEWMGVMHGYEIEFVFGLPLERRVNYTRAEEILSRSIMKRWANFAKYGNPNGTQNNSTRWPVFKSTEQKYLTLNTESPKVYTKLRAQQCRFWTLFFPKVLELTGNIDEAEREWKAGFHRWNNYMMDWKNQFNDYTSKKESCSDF
Acetylcholinesterase (Homo sapiens, UniProt P22303), sequence (P22303 whole entry): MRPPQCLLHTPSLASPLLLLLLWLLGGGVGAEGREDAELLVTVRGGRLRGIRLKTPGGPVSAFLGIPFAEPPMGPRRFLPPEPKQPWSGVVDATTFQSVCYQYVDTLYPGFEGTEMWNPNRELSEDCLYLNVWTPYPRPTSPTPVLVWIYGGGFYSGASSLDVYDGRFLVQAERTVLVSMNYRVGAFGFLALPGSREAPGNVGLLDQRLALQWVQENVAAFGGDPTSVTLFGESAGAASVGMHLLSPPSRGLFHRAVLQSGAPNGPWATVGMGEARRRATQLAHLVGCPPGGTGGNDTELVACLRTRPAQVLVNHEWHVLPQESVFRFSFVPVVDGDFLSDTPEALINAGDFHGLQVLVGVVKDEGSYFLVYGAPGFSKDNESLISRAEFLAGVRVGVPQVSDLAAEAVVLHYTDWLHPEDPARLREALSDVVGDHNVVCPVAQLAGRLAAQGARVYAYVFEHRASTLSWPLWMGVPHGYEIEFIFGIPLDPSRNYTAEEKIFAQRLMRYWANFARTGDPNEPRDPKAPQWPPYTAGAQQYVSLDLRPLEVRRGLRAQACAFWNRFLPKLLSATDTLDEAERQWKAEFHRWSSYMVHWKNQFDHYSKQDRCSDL
Acetylcholinesterase (Electrophorus electricus, UniProt O42275), sequence (O42275 whole entry): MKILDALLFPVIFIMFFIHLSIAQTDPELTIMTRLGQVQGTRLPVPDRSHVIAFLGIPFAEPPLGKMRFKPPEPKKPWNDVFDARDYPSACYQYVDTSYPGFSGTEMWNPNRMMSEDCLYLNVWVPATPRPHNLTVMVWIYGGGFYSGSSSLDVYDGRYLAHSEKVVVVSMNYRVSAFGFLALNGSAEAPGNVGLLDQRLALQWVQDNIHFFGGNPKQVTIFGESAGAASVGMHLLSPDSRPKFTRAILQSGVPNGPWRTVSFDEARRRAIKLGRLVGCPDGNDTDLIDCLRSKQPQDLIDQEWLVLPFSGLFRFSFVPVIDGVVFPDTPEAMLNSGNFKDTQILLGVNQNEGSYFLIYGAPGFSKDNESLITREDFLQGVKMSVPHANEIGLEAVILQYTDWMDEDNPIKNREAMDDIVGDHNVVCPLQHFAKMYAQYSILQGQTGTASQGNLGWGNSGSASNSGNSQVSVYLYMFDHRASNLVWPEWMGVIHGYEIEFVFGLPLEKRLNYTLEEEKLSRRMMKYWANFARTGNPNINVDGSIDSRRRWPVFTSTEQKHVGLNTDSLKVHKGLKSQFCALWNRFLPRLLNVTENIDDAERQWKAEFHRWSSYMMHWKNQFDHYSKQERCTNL

COC1=C[C@]23CCN(C)[C@H](Cc4ccc(OC)c(O)c42)C3=CC1=O [SALUTARIDINE]
Not Active: IC50 [1] | Ki [1] | IC50 [2] | Ki [2] | Ki [3]

COc1cc2c3c(c1O)-c1c(cccc1OC)C[C@@H]3[N+](C)(C)CC2
Not Active: IC50 [1] | Ki [1] | IC50 [2] | Ki [2]

COc1cc2c3c(c1O)-c1c(cccc1OC)C[C@@H]3N(C)CC2
Not Active: IC50 [1] | Ki [1]

COc1cc2c(cc1O)[C@H](Cc1ccc(OC)c(OC)c1)[N+](C)(C)CC2
Not Active: IC50 [1] | Ki [1] | IC50 [2] | Ki [2] | Ki [3]

COc1cc(C[C@H]2c3cc(O)c(OC)cc3CC[N+]2(C)C)ccc1O
Not Active: IC50 [1] | Ki [1] | IC50 [2] | Ki [2] | Ki [3]

O=[N+]([O-])CCc1ccc(O[C@@H]2O[C@H](CO[C@@H]3OC[C@@H](O)[C@H](O)[C@H]3O)[C@@H](O)[C@H](O)[C@H]2O)cc1
Not Active: IC50 [1] | Ki [1] | IC50 [2] | Ki [2] | IC50 [3] | Ki [3]
